Four compounds from ChEMBL document CHEMBL1146735, “Synthesis and biological activity of macrocyclic taxane analogues” (Bioorg Med Chem Lett, 2004) can be followed below.

Experiment [1] can be described thus: Compound was evaluated for the ratio of IC50 of A2780/tub cell line to that of IC50 of A2780 cell line. Format: functional. An outline of the steps:
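Resistance ratio: IC50 in the A2780/tub line divided by the IC50 in parental A2780.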

The species entered for the next experiment is Homo sapiens. Put plainly: Compound was evaluated for the inhibition of tubulin polymerization. Format: functional. An outline of the steps:
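Tubulin polymerization followed by optical density. The value is the compound concentration giving a change of 0.01 OD/h, divided by the corresponding concentration of paclitaxel.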

The next experiment deals with A2780. Description: In vitro cytotoxicity against the paclitaxel sensitive […]. Type of experiment: functional, cell-based. As to conditions: Homo sapiens.
In the next experiment the test system is HCT-116. Description: In vitro cytotoxicity against the paclitaxel sensitive human colon carcinoma cell line HCT116. Format: functional, cell-based. In a few lines:
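HCT116 cells exposed to compound for 72 h. Viability read by MTS assay and IC50 derived from it.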

Experiment [2] in a line: Compound was evaluated for the median survival time of compound treated mice to that of median survival time of the control mice at a dose of 120 mg/kg/injection.
The nature of experiment [3]: Compound was evaluated for the ratio of HCT/mdr cell line to that of IC50 of HCT116 cell line. Type of experiment: functional, HCT-116. An outline of the steps: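 Resistance ratio: IC50 in the HCT116/mdr line divided by the IC50 in parental HCT116.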
A short description of experiment [4]: Compound was evaluated for the median survival time of compound treated mice to that of median survival time of the control mice at a dose of 200 mg/kg/injection. Type of experiment: functional. In a few lines:
(§1)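 Balb/c × DBA/2 F1 hybrid mice implanted intraperitoneally with a 2% (w/v) brei of M109 lung carcinoma. Treatment was by intraperitoneal injection on days 5 and 8 post-implant. Survival was followed daily to about 75–90 days, with an untreated control group in each experiment. %T/C = median survival of treated mice / median survival of controls × 100.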

The nature of experiment [5]: Compound was evaluated for the median survival time of compound treated mice to that of median survival time of the control mice at a dose of 100 mg/kg/injection. Format: functional. In a few lines: as §1

pIC50: −log10 of the molar value.

The term pIC50 denotes −log10 of the IC50, conventionally taken in molar units. A word on the T/C: it is the result in the treated group divided by that in the control group, in per cent.

Turning to `CC(=O)O[C@H]1[C@@H]2CO[C@@H]2[C@@H]2OCOCC(C)(C)COCO[C@H]3C(=O)[C@@]2(C)[C@@H]1[C@H](OC(=O)c1ccccc1)[C@]1(O)C[C@H](OC(=O)[C@H](O)[C@@H](NC(=O)c2ccccc2)c2ccccc2)C(C)=C3C1(C)C`, the R/S ratio is recorded as 23 in experiment [1] and 11 in experiment [3]. In addition, the Tubulin in the experiment filed under Homo sapiens worked out at 2.87. Further, the negative-log IC50 (pIC50) in the experiment with A2780 is 7.74; with HCT-116, 7.76. The compound further yielded a T/C in experiment [2] of 118%.
Regarding `CC(=O)O[C@H]1[C@@H]2CO[C@@H]2[C@@H]2OCOCCOC(=O)O[C@H]3C(=O)[C@@]2(C)[C@@H]1[C@H](OC(=O)c1ccccc1)[C@]1(O)C[C@H](OC(=O)[C@H](O)[C@@H](NC(=O)c2ccccc2)c2ccccc2)C(C)=C3C1(C)C`, the R/S ratio was 32 in experiment [1] and 31 in experiment [3]. Moreover, the Tubulin in the experiment listed under Homo sapiens is given as 0.73. The pIC50 with A2780 is 8.68; in the experiment on HCT-116 it was 8.72.
Consider `CC(=O)O[C@H]1[C@@H]2CO[C@@H]2[C@@H]2OCOCCOCO[C@H]3C(=O)[C@@]2(C)[C@@H]1[C@H](OC(=O)c1ccccc1)[C@]1(O)C[C@H](OC(=O)[C@H](O)[C@@H](NC(=O)c2ccccc2)c2ccccc2)C(C)=C3C1(C)C`, for which the R/S ratio in experiment [1] stood at 15; in experiment [3] it was 10. This compound also displayed a Tubulin in the experiment filed under Homo sapiens of 1.49. Besides, the pIC50 in the experiment with A2780 was 8.59; in the experiment on HCT-116, 8.52. Besides, the T/C in experiment [4] is recorded as 174%.
For the compound `CC(=O)O[C@H]1[C@@H]2CO[C@@H]2[C@@H]2OCOCCOCO[C@H]3C(=O)[C@@]2(C)[C@@H]1[C@H](OC(=O)c1ccccc1)[C@]1(O)C[C@H](OC(=O)[C@H](O)[C@@H](NC(=O)OC(C)(C)C)c2ccccc2)C(C)=C3C1(C)C`, the R/S ratio in experiment [1] was 6; in experiment [3], 12. Moreover, the Tubulin in the experiment listed under Homo sapiens is 0.67. The results for the negative logarithm of the IC50 (pIC50) in the experiment on A2780 and with HCT-116 were 7.73 and 9.10, respectively. Further, the T/C in experiment [5] is recorded as 190%.
